Values after ≈ are worked out from the molar mass of the structure shown. Where only a bound is given, the exact number is not on record here.

Data set [1] has as its system Agrobacterium tumefaciens. Kind of data set: Antibacterial activity against Agrobacterium tumefaciens ATCC 11158 by broth dilution colorimetric assay. Type of data set: functional. An outline of the steps:
(§1)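 Modified broth dilution colorimetric assay in 96-well plates, run against a plant- and human-pathogen panel. Both MIC and median inhibitory concentration (IC50) were determined. Streptomycin sulfate served as the positive control.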
Background: Dilution methods test growth across graded concentrations, often in twofold steps.

Data set [2] deals with Bacillus subtilis. Kind of data set: Antibacterial activity against Bacillus subtilis ATCC 11562 by broth dilution colorimetric assay. Type of data set: functional. An outline of the steps:
as §1

For data set [3], the system named is Pseudomonas amygdali pv. lachrymans. Kind of data set: Antibacterial activity against Pseudomonas lachrymans ATCC 11921 by broth dilution colorimetric assay. It counts as functional. An outline of the steps: as §1
Data set [4] in a line: Antibacterial activity against Ralstonia solanacearum ATCC 11696 by broth dilution colorimetric assay. Type of data set: functional, Ralstonia solanacearum K60-1. An outline of the steps:
(§2)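 Modified broth dilution colorimetric assay in 96-well plates, reporting both minimum inhibitory concentration (MIC) and median inhibitory concentration (IC50). Streptomycin sulfate served as positive control.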

The test system of data set [5] is Staphylococcus haemolyticus. Kind of data set: Antibacterial activity against Staphylococcus haemolyticus ATCC 29970 by broth dilution colorimetric assay. Type of data set: functional. The essentials: as §1
Data set [6] relates to Xanthomonas euvesicatoria. Kind of data set: Antibacterial activity against Xanthomonas vesicatoria ATCC 11633 by broth dilution colorimetric assay. Type of data set: functional. An outline of the steps: as §1
In a further data set the test system is Pyricularia oryzae. Kind of data set: Antifungal activity against Magnaporthe oryzae assessed as inhibition of spore germination after 8 hrs by microscopic analysis. Type of data set: functional. An outline of the steps:
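Spores taken from 7-day-old M. oryzae cultures (2 × 10^6 spores per mL). Compound in 10% aqueous ethanol was mixed 1:1 with the spore suspension on a concave slide and kept in a dark moist chamber at 25 °C for 8 h. Germination was counted by microscope. Inhibition % = [(Gc − Gt)/Gc] × 100 against 10% ethanol control, with triplicates. IC50 was obtained by linear regression; carbendazim served as positive control.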

Data set [7] can be described thus: Cytotoxicity against human HCT116 cells by MTT assay. The settings on record: HCT-116. It counts as functional, cell-based. An outline of the steps: (§3)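 Microculture tetrazolium (MTT) assay on a panel of human carcinoma cell lines: colon HCT-116, hepatocellular HepG2, gastric BGC-823, NSCLC NCI-H1650, ovarian A2780, melanoma A375, lung adenocarcinoma A549, breast MCF-7 and pancreatic Capan2. IC50 values are reported in μM.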
On the technique in general: Formazan colour is commonly taken as a measure of viable cells.

A short description of data set [8]: Cytotoxicity against human HepG2 cells by MTT assay. It counts as functional, cell-based. The essentials:
as §3

Data set [9] is described as follows: Cytotoxicity against human BGC823 cells by MTT assay. It counts as functional, cell-based. The settings on record: BGC-823. The essentials: as §3
A short description of data set [10]: Cytotoxicity against human NCI-H1650 cells by MTT assay. Type of data set: functional, cell-based. The essentials:
as §3

The nature of data set [11]: Cytotoxicity against human A2780 cells by MTT assay. Type of data set: functional, cell-based. An outline of the steps: as §3
Data set [12] is described as follows: Cytotoxicity against human HuCCa1 cells. It counts as functional, cell-based. The settings on record: HuCC-A1.
Data set [13] in a line: Cytotoxicity against human HepG2 cells. Type of data set: functional, cell-based.
Data set [14] in a line: Cytotoxicity against human A549 cells. Type of data set: functional, cell-based.
Data set [15] in a line: Cytotoxicity against human MOLT3 cells. It counts as functional, cell-based. Conditions: MOLT-3.
Data set [16] is described as follows: Cytotoxicity against human HeLa cells. Type of data set: functional, cell-based.
Data set [17] in a line: Cytotoxicity against human T47D cells. Type of data set: functional, cell-based.
A short description of data set [18]: Cytotoxicity against human MDA-MB-231 cells. Type of data set: functional, cell-based.
The nature of data set [19]: Cytotoxicity against human MRC5 cells. It counts as toxicity, cell-based.
In data set [20] the test system is Xanthomonas euvesicatoria. Kind of data set: Antibacterial activity against Xanthomonas vesicatoria ATCC 11633 after 24 hrs by MTT based broth dilution colorimetric assay. Type of data set: functional. The settings on record: ATCC 11633, 24 h. The essentials:
as §2

For data set [21], the system named is Agrobacterium tumefaciens. Kind of data set: Antibacterial activity against Agrobacterium tumefaciens ATCC 11158 after 24 hrs by MTT based broth dilution colorimetric assay. It counts as functional. The settings on record: ATCC 11158, 24 h.
Data set [22] deals with Bacillus subtilis. Kind of data set: Antibacterial activity against Bacillus subtilis ATCC 11562 after 24 hrs by MTT based broth dilution colorimetric assay. It counts as functional. Conditions: ATCC 11562, 24 h.
Data set [23] relates to Pseudomonas amygdali pv. lachrymans. Kind of data set: Antibacterial activity against Pseudomonas lachrymans ATCC 11921 after 24 hrs by MTT based broth dilution colorimetric assay. It counts as functional. The settings on record: ATCC 11921, 24 h. The essentials: as §2
A short description of data set [24]: Cytotoxicity against human A375 cells by MTT assay. Type of data set: functional, cell-based. The settings on record: A-375. The essentials:
as §3

Data set [25] can be described thus: Cytotoxicity against human A549 cells by MTT assay. Type of data set: functional, cell-based. The essentials: as §3
A short description of data set [26]: Cytotoxicity against human MCF7 cells by MTT assay. Type of data set: functional, cell-based. The essentials:
as §3

Data set [27] is described as follows: Cytotoxicity against human Capan2 cells by MTT assay. It counts as functional, cell-based. The settings on record: Capan-2. The essentials: as §3

Broadly, the MIC is the lowest concentration found to suppress growth. Low values mean inhibition by little substance, high ones a need for much substance. Usually IC50 stands for the concentration that inhibits the measured activity by half. Consider `COC1=C(Cl)[C@](C)(O)c2c(oc(=O)c3c(O)cc(OC)cc23)C1=O`, for which the MIC was greater than 200 µg/mL in [1]; 50 µg/mL (≈ 142 µM) against Bacillus subtilis [2]; greater than 200 µg/mL in data set [3]; greater than 200 µg/mL in data set [4]; greater than 200 µg/mL in [5]; greater than 200 µg/mL in data set [6]. Also, the concentration for half-maximal inhibition (IC50) is 21.6 µg/mL (≈ 61.2 µM) with Bacillus subtilis [2]; 12 µg/mL (≈ 34 µM) in the data set with Pyricularia oryzae; 4.2 µM in data set [7]; 5.9 µM in data set [8]; 7.8 µM in data set [9]; 3.2 µM in data set [10]. The IC50 is 3.6 µM in data set [11]; 1.1 to 12.6 µM in data set [12]; 1.1 to 12.6 µM in data set [13]; 1.1 to 12.6 µM in [14]; 1.1 to 12.6 µM in data set [15]; 1.1 to 12.6 µM in data set [16]. Moreover, the IC50 in data set [17], in data set [18] and in [19] was 1.1 to 12.6 µM each time.
In the case of `COc1cc(O)c2c(=O)oc3cc(O)cc(C)c3c2c1`, the half-inhibitory concentration (IC50) in [20] was 16.7 to 34.3 µg/mL (≈ 61.3 to 126 µM); in data set [21] it was 16.7 to 34.3 µg/mL (≈ 61.3 to 126 µM); with Bacillus subtilis [22], 16.7 to 34.3 µg/mL (≈ 61.3 to 126 µM); in [23], 16.7 to 34.3 µg/mL (≈ 61.3 to 126 µM); in data set [7], greater than 50 µM; in data set [24], greater than 50 µM. For the same molecule, the IC50 in data set [25] is 70.4 µM; in data set [26], greater than 50 µM; in [27], greater than 50 µM.
For `COc1cc(O)c2c(=O)oc3cc(O)c(Cl)c(C)c3c2c1`, the IC50 in data set [20] is 16.7 to 34.3 µg/mL (≈ 54.5 to 112 µM); in [21], 16.7 to 34.3 µg/mL (≈ 54.5 to 112 µM); with Bacillus subtilis [22], 16.7 to 34.3 µg/mL (≈ 54.5 to 112 µM); in [23], 16.7 to 34.3 µg/mL (≈ 54.5 to 112 µM); in [7] it was greater than 50 µM; in data set [24], greater than 50 µM. The IC50 in data set [25], in [26] and in [27] was greater than 50 µM in each case.

For the origin of these results see ChEMBL document CHEMBL3865820, “Bioactive Dibenzo-α-pyrone Derivatives from the Endophytic Fungus Rhizopycnis vagum Nitaf22” (J Nat Prod, 2016).
